Results taken from the RNAGym collection of RNA variant scans (doi:10.1038/s41586-018-0170-7).

B1: tRNA (parent)
chain: GUUCCGUUGGCGUAAUGGUAACGCGUCUCCCUCCUAAGGAGAAGACUGCGGGUUCGAGUCCCGUACGGAACG

Variants of: B1
Assay: yeast fitness, log relative to wild type (ln ratio); higher = fitter; tRNA-Arg(CCU), competitive growth, 37 C, 1 M NaCl
Outline: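 Genotype fitness is expressed as the natural log of its generations over those of the wild type. Each pool of the tRNA-Arg(CCU) variant library, carried on a HIS3 centromeric plasmid in BY4742 lacking the chromosomal gene, came from one of two independent transformations and grew 4 generations in SC-HIS at 30 °C before ~6.5 generations (~26.5 h) in SC-HIS 1M NaCl at 37 °C. Generation numbers used OD-scaled log2 output/input frequencies from 125 bp paired-end Illumina sequencing, combined across replicates by inverse-variance weighting.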

Variant | yeast fitness (ln)
U2G G6A C71U | -0.0566
U2G G6U A43C A69G C71U | -0.402
U2G G6U C27U A43C C46U C66U | -0.262
U2G G6U C27U A43C C46U C66A | -0.0517
U2G G6U A43C C66U A69G C71U | -0.408
U2G G6U A43C C71U | -0.17
U2G G6U A43C C66U A69G A70G C71U | -0.411
U2G G6U C27U A43C A70G C71U | -0.329
U2G G6U C27U A43C C66U A70U C71U | -0.441
U2G G6U A69G C71U | -0.17
U2G G6A C66U A70G C71U | -0.253
U2G G6A C66A A70U | -0.178
U2G G6A C66A A70G | -0.0981
U2G G6U C27U A43C C71U | -0.304
U2G G6A C66A A69G A70U | -0.0595
U2G G6U C27U A43C C66A A69G A70G C71U | -0.371
U2G G6A C66A C71U | -0.139
U2G G6U C27U A43C A69G A70U | -0.315
U2G G6U C27U A43C A69G A70G | -0.322
U2G G6U C27U A43C C46U C66A A70G C71U | -0.197
U2G G6U C27U A43C C46U C66A A69G A70G C71U | -0.279
U2G G6U A43C C46U A69G A70U | -0.194
U2G G6U A43C C46U A69G A70G | -0.183
U2G G6U A43C C66A A69G A70U | -0.185

Variant | yeast fitness (ln)
U2G G6U A43C C66A A69G A70G | -0.256
U2G G6U A43C C46U C66U A70U C71U | -0.22
U2G G6U A43C C46U C66U | -0.191
U2G G6U A43C C46U C66A | -0.205
U2G G6U A43C C46U C66A A70G C71U | -0.174
U2G G6U | -0.0233
U2G G6U A43C C46U C66U C71U | -0.309
U2G G6U C27U A43C C66A A70U C71U | -0.445
U2G G6U A43C C46U C66U A69G A70G C71U | -0.348
U2G G6U C27U A43C C46U A69G | -0.199
U2G G6U C27U A43C C66A C71U | -0.39
U2G G6U A43C C46U C66A A70U C71U | -0.135
U2G G6U C27U A43C C46U C66U A69G A70U C71U | -0.507
U2G G6U C27U A43C C46U C66A C71U | -0.363
U2G G6U A43C C66U A70U | -0.279
U2G G6U A43C C66U A70G | -0.338
U2G G6U C27U A43C C46U A70G C71U | -0.295
U2G G6U C27U A43C C46U A69G C71U | -0.336
U2G G6U A43C C46U A69G C71U | -0.221
U2G G6U A43C C46U | -0.106
U2G G6U C27U A43C C46U C66A A70U C71U | -0.629
U2G G6U C27U A43C C46U A70U C71U | -0.228
U2G G6A C66U A69G A70G C71U | -0.161
U2G G6A C66U | -0.0956

Variant | yeast fitness (ln)
U2G G6U A43C C66U A70U C71U | -0.464
U2G G6U A43C C46U A69G A70G C71U | -0.223
U2G G6A C66U C71U | -0.134
U2G G6U C27U A43C C66A A69G A70U | -0.315
U2G G6U C27U A43C C66A A69G A70G | -0.219
U2G G6U C27U A43C C46U C71U | -0.197
U2G G6U A43C C46U C66A A69G A70U | -0.0302
U2G G6U A43C C46U C66A A69G A70G | -0.242
U2G G6U A43C C46U C66U A69G A70U C71U | -0.4
U2G G6U A69G A70G C71U | -0.235
U2G G6U C27U A43C A70U C71U | -0.324
U2G G6U C27U A43C C46U C66A A70U | -0.017
U2G G6U C27U A43C C46U C66A A70G | -0.21
U2G G6U A43C A70U | -0.151
U2G G6U A43C A70G | -0.173
U2G G6U A43C C46U C71U | -0.198
U2G G6U A43C A70G C71U | -0.282
U2G G6U C27U A43C C66A A70G C71U | -0.253
U2G G6U C27U A43C C46U A69G A70G C71U | -0.33
U2G G6A C66U A69G A70G | -0.448
U2G G6A C66U A69G A70U | -0.00753
U2G G6U A43C C66U C71U | -0.405
U2G G6U C27U A43C C66A A69G A70U C71U | -0.382
U2G G6U A43C A69G A70G | -0.237

Variant | yeast fitness (ln)
U2G G6U A43C A69G A70U | -0.227
U2G G6U A43C C66A A69G A70G C71U | -0.315
U2G G6U A43C C66A A70U C71U | -0.43
U2G G6U C27U A69G A70G C71U | -0.363
U2G G6U A43C C66A C71U | -0.324
U2G G6U A43C C66A A70G C71U | -0.265
U2G G6U C27U A43C C66U A70U | -0.219
U2G G6U C27U A43C C66U A70G | -0.356
U2G G6U C27U A43C A69G | -0.268
U2G G6U A43C C46U C66U A69G C71U | -0.487
U2G G6A C66A A69G A70U C71U | -0.31
U2G G6U C27U A43C C66U A69G C71U | -0.645
U2G G6U A43C C66U A69G A70G | -0.323
U2G G6U A43C C66U A69G A70U | -0.379
U2G G6U C27U A43C C66A A69G C71U | -0.445
U2G G6U C27U A43C C66U A69G A70G C71U | -0.51
U2G G6U A70U | -0.0383
U2G G6U A70G | -0.0649
U2G G6U C27U A43C C46U A69G A70U | -0.147
U2G G6U C27U A43C C46U A69G A70G | -0.242
U2G G6A C66U A69G C71U | -0.217
U2G G6U C27U A43C C46U C66U A70G C71U | -0.315
U2G G6U A43C C46U A70G | -0.138
U2G G6U A43C C46U A70U | -0.337

Variant | yeast fitness (ln)
U2G G6U C27U A43C C66U A69G A70U | -0.466
U2G G6U C27U A43C C66U A69G A70G | -0.39
U2G G6U C27U A43C C66U A69G | -0.31
U2G G6U C27U A43C C66U A69G A70U C71U | -0.411
U2G G6U A43C C46U C66A A69G A70U C71U | -0.313
U2G G6U A43C C46U A70G C71U | -0.229
U2G G6U C27U A43C C66U | -0.298
U2G G6U C27U A43C C66A | -0.0341
U2G G6U A43C C66A | -0.122
U2G G6U C27U A43C C46U C66A A69G A70U C71U | -0.386
U2G G6U C27U A43C A69G A70G C71U | -0.35
U2G G6U C27U A43C C46U C66U A69G A70G C71U | -0.369
U2G G6U C27U A69G A70G | -0.246
U2G G6U A43C C66U A70G C71U | -0.397
U2G G6A C66U A69G A70U C71U | -0.641
U2G G6U C27U A43C C46U C66U A69G C71U | -0.375
U2G G6U A43C C66A A70U | -0.0132
U2G G6U A43C C66A A70G | -0.137
U2G G6U A43C C46U C66A A70G | -0.251
U2G G6U A43C C46U C66A A70U | -0.00113
U2G G6U A43C C46U C66A C71U | -0.154
U2G G6U C27U A43C C46U | -0.127
U2G G6A C66U A70G | -0.0683
U2G G6A C66U A70U | 0.001

Variant | yeast fitness (ln)
U2G G6U C27U A43C C66U C71U | -0.381
U2G G6U A70U C71U | -0.109
U2G G6U A43C C66U A69G A70U C71U | -0.468
U2G G6U A43C C46U A69G A70U C71U | -0.426
U2G G6U C27U A43C C46U C66U A70U C71U | -0.378
U2G G6U C27U A43C C66A A70U | -0.0378
U2G G6U C27U A43C C66A A70G | -0.214
U2G G6U C27U A43C A69G C71U | -0.439
U2G G6U A69G | -0.176
U2G G6U C27U A43C C46U A69G A70U C71U | -0.418
U2G G6U A43C C46U C66U A70G C71U | -0.241
U2G G6U A43C C46U A70U C71U | -0.168
U2G G6U C27U A43C C46U C66U A69G | -0.317
U2G G6A C66A A70U C71U | -0.123
U2G G6U C27U A43C C46U C66U A70G | -0.311
U2G G6U C27U A43C C46U C66U A70U | -0.227
U2G G6U A43C C46U C66A A69G A70G C71U | -0.228
U2G G6U C27U | -0.0917
U2G G6U C27U A43C C46U C66U A69G A70U | -0.374
U2G G6U C27U A43C C46U C66U A69G A70G | -0.318
U2G G6U C27U A43C C46U A70U | -0.156
U2G G6U C27U A43C C46U A70G | -0.208
U2G G6U A70G C71U | -0.173
U2G G6A C66U A70U C71U | -0.0405

Variant | yeast fitness (ln)
U2G G6U A43C A70U C71U | -0.215
U2G G6U A43C C46U C66U A69G A70U | -0.286
U2G G6U A43C C46U C66U A69G A70G | -0.267
U2G G6U C27U A43C C46U C66A A69G A70U | -0.357
U2G G6U C27U A43C C46U C66A A69G A70G | -0.187
U2G G6U C27U A43C A70U | -0.207
U2G G6U C27U A43C A70G | -0.232
U2G G6U A43C C66A A69G A70U C71U | -0.355
U2G G6U A43C A69G A70U C71U | -0.433
U2G G6U A43C C46U C66U A70U | -0.263
U2G G6U A43C C46U C66U A70G | -0.185
U2G G6U C27U A43C C46U C66U C71U | -0.356
U2G G6U C27U A43C A69G A70U C71U | -0.484
U2G G6U C27U A43C C46U C66A A69G C71U | -0.352
U2G G6U A43C C46U C66A A69G C71U | -0.462
U2G G6U A43C A69G A70G C71U | -0.28
U2G G6U C27U A43C | -0.107
U2G G6U A69G A70U C71U | -0.26
U2G G6U C27U A43C C66U A70G C71U | -0.316
U2G G6A C66A A70G C71U | -0.17
U2G G6U A69G A70U | -0.151
U2G G6U A69G A70G | -0.171
U2G G6U A43C | -0.129
